Measured values collected from several papers.
Protocols differ between the studies behind these lines.
Target: Dual specificity tyrosine-phosphorylation-regulated kinase 1B (DYRK1B, Homo sapiens, UniProt Q9Y463)

SMILES | observed | mode | method | concentration | quantity | value
CC(C)(C)c1nc(-c2cccc(NS(=O)(=O)c3c(F)cccc3F)c2F)c(-c2ccnc(N)n2)s1 | enzyme activity | inhibitor | radiometric | 1 µM | remaining activity | 98%
Cn1cc(-c2cc(F)cc(N3CCn4c(cc5c4CCCC5)C3=O)c2CO)cc(Nc2ccc(N3CCN(C4COC4)CC3)cn2)c1=O | enzyme activity | inhibitor | – | 0.1 µM | inhibition | 6%
COCc1c(-c2cc3cc(C)cc(OC)c3s2)c2c(N)ncnn2c1CN1CCNC(=O)C1 | cell-free assay | – | competition with immobilised ligand | 1 µM | inhibition | 71%
N#CC1(c2ccccn2)CCN(Cc2cc(C(=O)O)c(=O)n3ccccc23)CC1 | cell-free assay | – | competition with immobilised ligand | 1 µM | remaining binding | 98%
Nc1ncc(-c2nc(N3CCOCC3)nc(N3CCOCC3)n2)c(C(F)F)n1 | cell-free assay | – | competition with immobilised ligand | 10 µM | remaining binding | 76%
Cn1cc(-c2cccc(N3CCc4c(sc5c4CC(C)(C)C5)C3=O)c2CO)cc(Nc2ccncn2)c1=O | enzyme activity | inhibitor | – | 1 µM | inhibition | 2%
O=C1NC(=O)C(c2cn(CCCn3ccnc3)c3ccccc23)=C1Nc1ccccc1 | enzyme activity | inhibitor | radiometric | 0.5 µM | remaining activity | 56.3%
Cn1cncc1[C@@](O)(COc1ccc(C#N)cc1-c1ccc(OC(F)(F)F)cc1)c1ccc(C#N)cc1 | cell-free assay | – | competition with immobilised ligand | 1 µM | remaining binding | 38%
CC(C)(C)c1nc2c(s1)c1nc(N)ncc1c1ccc(NS(=O)(=O)c3c(F)cccc3F)c(F)c12 | enzyme activity | inhibitor | radiometric | 1 µM | remaining activity | 106%
CC#CC(=O)Nc1cc2c(Nc3ccc(F)c(Cl)c3)ncnc2cn1 | enzyme activity | inhibitor | radiometric | 0.5 µM | remaining activity | 103%
COc1cc(Nc2ncc(F)c(Nc3ccc4c(n3)NC(=O)C(C)(C)O4)n2)cc(OC)c1OC | binding | – | competition with immobilised ligand | 10 µM | inhibition | 78%
C=CC(=O)N1CCC[C@@H](n2nc(-c3ccc(Oc4ccccc4)cc3)c3c(N)ncnc32)C1 | cell-free assay | – | – | 10 µM | remaining signal | 125%
COc1ccc(COc2ccc(Cc3cnc(N)nc3N)cc2OC)cc1 | enzyme activity | inhibitor | radiometric | 0.5 µM | remaining activity | 104%
Cc1nn(C)cc1-c1nc2c(N3CCN(Cc4ccc(Cl)cc4)CC3)c(Cl)cnc2[nH]1 | binding | – | competition with immobilised ligand | 1 µM | remaining binding | 75%
COc1ncccc1-c1cnn2ccc(N3CCN(C(=O)OC(C)C)CC3)nc12 | binding | – | competition with immobilised ligand | 1 µM | remaining binding | 65%
